# Source: PubChem
# An excerpt weighted towards active compounds, which were near 1.8% of everything screened.
# Gli-Sufu antag: Gli-Sufu pathway antagonists, primary screen, luciferase luminescence, Sufu-KO-LIGHT cells, uHTS; inhibition, % at 5 µM; Sufu-KO-LIGHT fibroblasts, Gli luciferase reporter luminescence; 340,000 tested, 0.74% active; AID 588413, 2011;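 active = inhibition above about 55%, limit read from the data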
# 697 NFkB inh: inhibitors of PMA/ionomycin-induced NF-kB reporter, 697 cells, primary screen, B-cell NF-kB inhibitor project, cell-based, luminescence, uHTS. AID 435022, 2010. 330,000 tested, 0.33% active. 697 B-cell NF-kB luciferase reporter, 16 h. inhibition, % at 4 µM; in the data active = inhibition above about 35%
# hiPSC survival: enhancers of single-cell hiPSC survival, primary screen, ATPlite luminescence | 100% = ROCK inhibitor wells, 0% = DMSO | survival enhancement, % at 20 µM | 360,000 tested, 0.044% active | AID 602274, 2012; in the data active = survival enhancement above about 18%;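 note: cells exposed to compounds for 16 hours before the ATP read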
# Jurkat NFkB inh: inhibitors of induced NF-kB luciferase reporter, primary screen, TCR NF-kB activation inhibitor project, cell-based, luminescence, uHTS | 330,000 tested, 0.53% active | inhibition, % at 4 µM | Jurkat, PMA/ionomycin-induced NF-kB luciferase reporter; in the data active = inhibition above about 50%
# Lipid droplet: inhibitors of hepatocyte lipid droplet formation, primary screen, imaging, high-throughput imaging, BODIPY stain | inhibition, % at 6.5 µM | 240,000 tested, 0.4% active | AID 1656, 2009 | AML12 mouse hepatocytes, oleate lipid droplets;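 active = lipid droplet intensity inhibited by at least 50%, with more than 500 cells counted; inconclusive = wells with under 300 cells, treated as cytotoxic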
#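 Assay system: AML12 hepatocytes (mouse); Probe or stimulus: oleic acid at 100 µM to induce lipid droplet formation; Dosing: compound at 6.5 µM only; Schedule: compound with oleate, overnight; Detection: fluorescence imaging, 20x objective, two fields per well; Measure: % inhibition of lipid droplet signal.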
# TAG inh: inhibitors of triacylglycerol accumulation, primary screen, cell-based, uHTS, fluorescence, H9c2; H9c2 cells, Nile Red lipid (TAG) fluorescence; cells loaded with 200 µM oleic acid; inhibition, % at 12.5 µM; 230,000 tested, 0.66% active;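 active = pattern-corrected inhibition of lipid staining of at least 50% with the nuclear-stain viability signal not falling by more than 50%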
# Numbers stand for hits; n = inactive; u = inconclusive; x = no result shown.
SMILES,Gli-Sufu antag,697 NFkB inh,hiPSC survival,Jurkat NFkB inh,Lipid droplet,TAG inh
CC(=NNC(=S)N1CC2CCC(CC2)C1)c1ccncn1,85,x,n,x,x,n
O=C(Nc1ccc(Cl)cc1)c1nc[nH]c1C(=O)NCCCCNC(=O)c1[nH]cnc1C(=O)Nc1ccc(Cl)cc1,n,n,n,n,x,110.4
CC(OC(=O)CCCNC(=O)c1ccc(Cl)cc1)C(=O)N(C)Cc1ccccc1 (stereo unspecified),n,n,n,n,n,n
Cc1[nH]c2ccccc2c1CCNC(=O)c1ccc2c(c1[N+](=O)[O-])C(=O)c1ccccc1C2=O,n,n,n,n,x,n
O=[N+]([O-])c1cccc2nc3ccccc3c(NCCCn3ccnc3[N+](=O)[O-])c12,n,x,n,x,x,n
Cn1c(C(=O)NCC2CCCO2)cc2oc3ccccc3c21 (stereo unspecified),n,n,n,n,n,n
Cn1c(-c2ccc3c(c2)OCO3)cnc1NCc1cccc(O)c1,n,n,n,n,n,n
CCOC(=O)c1c(NC(=O)C2c3ccccc3Oc3ccccc32)sc(C(=O)N(CC)CC)c1C,n,n,n,n,x,81
Cc1ccc(C(=O)N/C(=C\c2ccc(-c3ccccc3[N+](=O)[O-])o2)C(=O)NCCN(C)C)cc1,n,n,n,n,n,57
COc1cccc(CN2CC(C(=O)NCCOc3ccccc3)CCC2=O)c1 (stereo unspecified),n,n,n,n,n,x
CC(C)N=C(NS(=O)(=O)c1ccccc1)C(Cl)(Cl)Cl,n,n,n,n,u,52
CN(C)S(=O)(=O)c1ccc(C(=O)Nc2nc(-c3cc4ccccc4o3)cs2)cc1,n,n,n,n,n,x
CCOC(=O)c1ccc(NC(=O)c2nc[nH]c2C(=O)NCCNC(=O)c2[nH]cnc2C(=O)Nc2ccc(C(=O)OCC)cc2)cc1,n,n,n,n,x,135.0
Cc1nn(-c2ccccc2)c(N2CCCC2)c1/C=N/Nc1ccc(S(=O)(=O)Nc2ccccc2)cc1[N+](=O)[O-],n,n,n,n,82.2,x
Fc1cccc(-c2cncc(N3CCN(CCN4CCCC4)CC3)n2)c1,x,x,n,x,x,n
CC(C)(C)c1cc(CCC(=O)NNC(=S)NC(=O)c2ccccc2)cc(C(C)(C)C)c1O,58.9,n,n,n,n,n
O=C(Nc1ccc2c(c1)OCCO2)C1c2ccccc2OCC(=O)N1CC(F)(F)F (stereo unspecified),x,x,n,x,x,x
Cc1[nH]c2c(C)cccc2c1CCNC(=O)c1ccc2c(c1[N+](=O)[O-])C(=O)c1ccccc1C2=O,n,n,n,n,x,51.5
O=C(O)c1ccc(N/N=C/c2ccc(-c3ccc(Cl)cc3Cl)o2)cc1,n,n,n,n,n,52.8
CC(=O)c1ccccc1NC(=O)COC(=O)CCCN1C(=O)c2cccc3cccc(c23)C1=O,n,n,32,n,n,n
C/C(=N\NC(=O)c1cc2ccccc2cc1O)c1ccccn1,90,n,n,n,n,x
CN1CCN(c2ccc(CNC(=O)C3(C)Cc4c(-c5ccccc5)ccnc4O3)cc2)CC1 (stereo unspecified),x,x,n,x,x,n
CC(NC(=O)CN(c1ccc(Cl)cc1)S(C)(=O)=O)c1ccccc1 (stereo unspecified),n,n,n,n,n,n
CC(C)C(=O)Nc1ccc(N2CCN(c3ccc(F)cc3)CC2)cc1,n,n,n,n,n,n
O=C(CCl)N(C/C=C/c1ccccc1)c1ccc2c(c1)OCCO2,n,n,n,n,n,51.8
SMILES,Gli-Sufu antag,697 NFkB inh,hiPSC survival,Jurkat NFkB inh,Lipid droplet,TAG inh
CNc1nc(Cl)nc(NC(C)(C)C)n1,n,n,17,n,x,n
Cc1cc2c(cc1C)N(C(=O)CSC1=NCCS1)C(C)(C)c1ssc(=S)c1-2,n,n,n,n,67,x
Cc1c2ccncc2cc2c1[nH]c1ccccc12,n,x,n,x,x,n
O=C(N/N=C/c1cc(Cl)cc(Cl)c1O)c1ccncc1,n,n,n,n,n,65
COc1ccc(-n2nc3c(N4CCC(C(=O)NCc5cccc(C)c5)CC4)nnc(C)c3c2C)cc1,74,n,n,n,n,x
COc1cc2ncnc(Nc3cccc(Cl)c3)c2cc1OC,x,x,x,x,65,x
O=C(O)c1ccc(N/N=C/c2ccc(-c3cccc(Cl)c3)o2)cc1,n,n,n,n,n,84.2
